Data taken from ChEMBL document CHEMBL1125428, “Development of 2,3-dihydro-6-(3-phenoxypropyl)-2-(2-phenylethyl)-5-benzofuranol (L-670,630) as a potent and orally active inhibitor of 5-lipoxygenase” (J Med Chem, 1992).

How the values were obtained:
Rattus norvegicus [1] = assay: Total radioactivity in tissues of male sd rats dosed orally with H-labeled compound at 21 mg/kg after 5 min in liver; format: functional; conditions: route oral
Outline: (§1)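 Male Sprague-Dawley rats received ³H-labelled drug (phenoxy ring, 3.96 μCi/mg) in PEG-400 by gavage at 21 mg/kg. Animals were killed at 5, 15, 30 min and at 1, 2, 4, 24 and 48 h. Homogenates were pooled per group, and total radioactivity was measured as the mean of duplicate combustions, in μg equiv/g. Two or three rats were used per point, except one rat at 24 and 48 h.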

Rattus norvegicus [2] = assay: Total radioactivity in tissues of male sd rats dosed intravenously with H-labeled compound at 21 mg/kg after 10 min in lung; format: functional; conditions: route intravenous
Outline: (§2)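 Male Sprague-Dawley rats given ³H compound iv via femoral vein in PEG-400, 21 mg/kg, 3.96 μCi/mg. Killed at 2, 10, 30 min, 1, 2 and 4 h. Total radioactivity measured by combustion of composited tissue homogenates, in duplicate. Two or three rats per time point, one at 10 and 30 min.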

Rattus norvegicus [3] = assay: Total radioactivity in tissues of male sd rats dosed intravenously with H-labeled compound at 21 mg/kg after 30 min in plasma; format: functional; conditions: route intravenous
Rattus norvegicus [4] = assay: Total radioactivity in tissues of male sd rats dosed orally with H-labeled compound at 21 mg/kg after 24 hr r in lung; format: functional; conditions: route oral; outline: as §1
Rattus norvegicus [5] = assay: Total radioactivity in tissues of male sd rats dosed orally with H-labeled compound at 21 mg/kg after 4 hr in kidney; format: functional; conditions: route oral; outline: as §1
Rattus norvegicus [6] = assay: Amount of radioactivity elute with H-labeled at 21 mg/kg after 1 hr using RP-HPLC. at a dose of 2.02 ug/g in lung of male sd rat.
Rattus norvegicus [7] = assay: Total radioactivity in tissues of male sd rats dosed intravenously with H-labeled compound at 21 mg/kg after 2 hr in kidney; format: functional; conditions: route intravenous; outline: as §2
[8] = molecular target: Arachidonate 5-lipoxygenase (Homo sapiens); assay: Inhibitory activity of LTB4 production in human PMN
Rattus norvegicus [9] = assay: Total radioactivity in tissues of male sd rats dosed orally with H-labeled compound at 21 mg/kg after 4 hr in plasma; format: functional; conditions: route oral; outline: as §1
Rattus norvegicus [10] = assay: Total radioactivity in tissues of male sd rats dosed orally with H-labeled compound at 21 mg/kg after 5 min in lung; format: functional; conditions: route oral; outline: as §1
Rattus norvegicus [11] = assay: Total radioactivity in tissues of male sd rats dosed intravenously with H-labeled compound at 21 mg/kg after 1 hr in lung; format: functional; conditions: route intravenous; outline: as §2
[12] = Peak concentration of drug in rat plasma after oral dosing at 20 mg/kg. Concentration of parent compound was measured before (free) and after (total) beta-glucuronidase treatment; total 0.5 uM; format: ADME, organism-based; design: dose 20 mg/kg, route oral; conditions: read-out: Plasma level
Rattus norvegicus [13] = assay: Total radioactivity in tissues of male sd rats dosed intravenously with H-labeled compound at 21 mg/kg after 30 min in lung; format: functional; conditions: route intravenous; outline: as §2
Rattus norvegicus [14] = assay: Total radioactivity in tissues of male sd rats dosed orally with H-labeled compound at 21 mg/kg after 48 hr in kidney; format: functional; conditions: route oral; outline: as §1
Rattus norvegicus [15] = assay: Total radioactivity in tissues of male sd rats dosed intravenously with H-labeled compound at 21 mg/kg after 2 hr in liver; format: functional; conditions: route intravenous; outline: as §2
Rattus norvegicus [16] = assay: Total radioactivity in tissues of male sd rats dosed orally with H-labeled compound at 21 mg/kg after 15 min in plasma; format: functional; conditions: route oral; outline: as §1
Canis familiaris = species: Canis familiaris; assay: Effect on methemoglobin formation in canine venous blood containing heparin; format: functional, Canis lupus familiaris
Rattus norvegicus [17] = assay: Total radioactivity in tissues of male sd rats dosed intravenously with H-labeled compound at 21 mg/kg after 2 min in lung; format: functional; conditions: route intravenous; outline: as §2
Rattus norvegicus [18] = assay: Total radioactivity in tissues of male sd rats dosed orally with H-labeled compound at 21 mg/kg after 1 hr in liver; format: functional; conditions: route oral; outline: as §1
Rattus norvegicus [19] = assay: Total radioactivity in tissues of male sd rats dosed orally with H-labeled compound at 21 mg/kg after 4 hr in lung; format: functional; conditions: route oral; outline: as §1
Rattus norvegicus [20] = assay: Total radioactivity in tissues of male sd rats dosed orally with H-labeled compound at 21 mg/kg after 1 hr in kidney; format: functional; conditions: route oral; outline: as §1
Rattus norvegicus [21] = assay: Percentage inhibition against antigen induced dyspnea in hyperactive inbred rat at a dose of 0.05 mg/kg; format: functional
Outline: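 Inbred hyperreactive rats, six per group, dosed po 2 h before aerosol ovalbumin challenge, with drug suspension or vehicle (0.4% Methocel/0.5% Tween 80, 10 mL/kg). Methysergide 3 mg/kg iv given 5 min before antigen. Dyspnea duration recorded by pneumotachograph. % inhibition of duration is relative to vehicle controls. Student's t test used; ED50 from linear regression.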

Rattus norvegicus [22] = assay: Total radioactivity in tissues of male sd rats dosed orally with H-labeled compound at 21 mg/kg after 15 min in lung; format: functional; conditions: route oral; outline: as §1
Rattus norvegicus [23] = assay: Total radioactivity in tissues of male sd rats dosed intravenously with H-labeled compound at 21 mg/kg after 4 hr in liver; format: functional; conditions: route intravenous
Outline: (§3)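 ³H label in the phenoxy ring, dissolved in PEG-400, specific activity 3.96 μCi/mg, given iv via femoral vein at 21 mg/kg to male Sprague-Dawley rats. Animals were killed at 2, 10, 30 min, 1, 2 and 4 h. Tissues from each group were pooled and homogenized, and total radioactivity was measured by combustion, averaged over duplicate combustions. Results are expressed as μg equiv/g. Two or three rats were used per time point.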

Rattus norvegicus [24] = assay: Total radioactivity in tissues of male sd rats dosed intravenously with H-labeled compound at 21 mg/kg after 30 min in kidney; format: functional; conditions: route intravenous; outline: as §2
Rattus norvegicus [25] = assay: Total radioactivity in tissues of male sd rats dosed intravenously with H-labeled compound at 21 mg/kg after 4 hr in plasma; format: functional; conditions: route intravenous; outline: as §3
Rattus norvegicus [26] = assay: Total radioactivity in tissues of male sd rats dosed intravenously with H-labeled compound at 21 mg/kg after 2 min in plasma; format: functional; conditions: route intravenous
Rattus norvegicus [27] = assay: Total radioactivity in tissues of male sd rats dosed orally with H-labeled compound at 21 mg/kg after 5 min in kidney; format: functional; conditions: route oral; outline: as §1
Rattus norvegicus [28] = assay: Total radioactivity in tissues of male sd rats dosed orally with H-labeled compound at 21 mg/kg after 24 hr r in plasma; format: functional; conditions: route oral; outline: as §1
[29] = Measure of AUCpo/AUCiv x 100% of the parent compound before (free) and after (total) beta-glucuronidase treatment; total 54%; format: ADME, organism-based; conditions: in vivo, po; read-out: Bioavailabiility
Rattus norvegicus [30] = assay: Total radioactivity in tissues of male sd rats dosed intravenously with H-labeled compound at 21 mg/kg after 30 min in liver; format: functional; conditions: route intravenous; outline: as §2
Rattus norvegicus [31] = assay: Total radioactivity in tissues of male sd rats dosed orally with H-labeled compound at 21 mg/kg after 4 hr in liver; format: functional; conditions: route oral; outline: as §1
Rattus norvegicus [32] = assay: Total radioactivity in tissues of male sd rats dosed intravenously with H-labeled compound at 21 mg/kg after 1 hr in liver; format: functional; conditions: route intravenous; outline: as §2
Rattus norvegicus [33] = assay: Total radioactivity in tissues of male sd rats dosed intravenously with H-labeled compound at 21 mg/kg after 4 hr in kidney; format: functional; conditions: route intravenous; outline: as §2
Rattus norvegicus [34] = assay: Total radioactivity in tissues of male sd rats dosed intravenously with H-labeled compound at 21 mg/kg after 2 min in liver; format: functional; conditions: route intravenous; outline: as §2

`Oc1cc2c(cc1CCCOc1ccccc1)OC(CCc1ccccc1)C2` (stereo not given) showed a Total radioactivity (Rattus norvegicus [1]) of 12.12 ug equiv g-1, a Total radioactivity (Rattus norvegicus [2]) of 75.08 ug equiv g-1 and a Total radioactivity (Rattus norvegicus [3]) of 5.81 ug equiv g-1. It also gave a Total radioactivity (Rattus norvegicus [4]) of 0.1 ug equiv g-1, a Total radioactivity (Rattus norvegicus [5]) of 2.75 ug equiv g-1 and an Activity (Rattus norvegicus [6]) of 56.3%. For the same compound, the Total radioactivity (Rattus norvegicus [7]) was 1.24 ug equiv g-1, the IC50 [8] was 6 nM and the Total radioactivity (Rattus norvegicus [9]) was 3.27 ug equiv g-1. It also gave a Total radioactivity (Rattus norvegicus [10]) of 473.13 ug equiv g-1, a Total radioactivity (Rattus norvegicus [11]) of 40.77 ug equiv g-1 and a Cmax [12] of 300 nM. It also gave a Total radioactivity (Rattus norvegicus [13]) of 56.91 ug equiv g-1, a Total radioactivity (Rattus norvegicus [14]) of 0.03 ug equiv g-1 and a Total radioactivity (Rattus norvegicus [15]) of 3.31 ug equiv g-1. It also gave a Total radioactivity (Rattus norvegicus [16]) of 1.08 ug equiv g-1, a Formation (Canis familiaris) of 4% and a Total radioactivity (Rattus norvegicus [17]) of 100.78 ug equiv g-1. For the same compound, the Total radioactivity (Rattus norvegicus [18]) was 10.93 ug equiv g-1, the Total radioactivity (Rattus norvegicus [19]) was 1.74 ug equiv g-1 and the Total radioactivity (Rattus norvegicus [20]) was 1.62 ug equiv g-1. It also gave an inhibition in vivo at 0.05 mg/kg (Rattus norvegicus [21]) of 50%, a Total radioactivity (Rattus norvegicus [22]) of 190.97 ug equiv g-1 and a Total radioactivity (Rattus norvegicus [23]) of 9.87 ug equiv g-1. For the same compound, the Total radioactivity (Rattus norvegicus [24]) was 22.75 ug equiv g-1, the Total radioactivity (Rattus norvegicus [25]) was 1.18 ug equiv g-1 and the Total radioactivity (Rattus norvegicus [26]) was 10.34 ug equiv g-1. For the same compound, the Total radioactivity (Rattus norvegicus [27]) was 9.12 ug equiv g-1, the Total radioactivity (Rattus norvegicus [28]) was 0.64 ug equiv g-1 and the bioavailability [29] was 5%. The Total radioactivity (Rattus norvegicus [30]) was 41.11 ug equiv g-1, the Total radioactivity (Rattus norvegicus [31]) was 13.77 ug equiv g-1 and the Total radioactivity (Rattus norvegicus [32]) was 26.77 ug equiv g-1. For the same compound, the Total radioactivity (Rattus norvegicus [33]) was 2.82 ug equiv g-1 and the Total radioactivity (Rattus norvegicus [34]) was 142.77 ug equiv g-1.
